# Results reported in PubChem BioAssay.
# Unmarked numbers belong to inactive results.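 Rule for the calls: active = viability at or below 30% in both replicate assays; inconclusive = viability at or below 30% in just one of the two assays; inactive = the rest.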 Square brackets hold non-standard residues; d marks the D form. Peptide text beside a SMILES is read from it. * marks the point of attachment. ξ: configuration not given here. Cbz = O=C(OCc1ccccc1)*; ξK = NCCCCC(N)C(=O)O
# Experiment: HUVEC growth inhibition – cell-based, human, primary screen (AID 575);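 note: 100% = median of untreated cell wells with 0.1% DMSO on each plate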
# Conditions: HUVEC proliferation, CellTiter-Glo luminescence, 72 h; at 10 µM; hits give low values
# Outline: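 Assay system: Primary human umbilical vein endothelial cells | Quantity: 1250 cells per well | Medium: Supplemented EBM, 2% fetal bovine serum | Detection: CellTiter-Glo luminescence measuring cellular ATP | Read-out: % viability vs DMSO wells | Plate: Collagen-coated 384-well format | Times: 72 h exposure, 37 °C, 5% CO2, 30 min RT equilibration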
row,SMILES,viability [%]
1,COC(=O)c1ccccc1NC(=O)CSc1nc2c(c(=O)n(C)c(=O)n2C)n1C,101
2,CCCCOc1cccc(NC(=O)CSc2nccn2C)c1,99.9
3,Cc1ccc(Nc2cc(-n3nc(C)cc3C)ncn2)cc1,70.7
4,COc1ccc(-n2c(SCC#N)nc3ccccc3c2=O)cc1,93.5
5,COc1cc2c(C)nc(C)c(C#N)c2cc1OC,66.4
6,CC1=C(C(=O)OCc2ccccc2)C(c2ccc(C)o2)C2=C(CCCC2=O)N1 (stereo not given),113
7,C=CCNC(=O)c1cc(-c2ccccc2O)on1,99.1
8,Cc1cc(NC(=O)CSc2nc3ccsc3c(=O)n2NC(=O)c2ccccc2)no1,93.9
9,O=C(NCc1ccco1)c1cnn2c(C(F)(F)F)cc(-c3ccco3)nc12,92.9
10,Cc1ccc(-c2nnc3ccc(SCC(=O)NCc4ccco4)nn23)cc1,89
11,CCCc1cc(C(N)=O)c(NC(=O)c2ccco2)s1,94.2
12,COc1ccc(CCNC(=O)c2ccncc2)cc1OC,96.3
13,CCOC(=O)c1nnc(-c2ccccc2)o1,86.1
14,Cc1ccc(S(=O)(=O)N2CCCC(C(=O)NC3=NCCS3)C2)cc1 (stereo not given),83
15,O=C1CCCC2=C1C(c1ccsc1)CC(=O)N2c1ccccc1 (stereo not given),113
16,Cc1csc2nc(CSc3nc4ccccc4o3)c(Br)n12,85.6
17,CC(NC(=O)c1ccccc1NC(=O)c1ccco1)C(=O)O (stereo not given),89
18,CCC(=O)Nc1cc2nn(-c3ccccc3)nc2cc1Cl,55
19,O=C(NC1CCCCC1)n1c(=O)oc2ccc(Cl)cc21,94.8
20,COc1ccc(OC)c(-c2nnc(SCC(=O)NC3CCCCC3)o2)c1,96.2

row,SMILES,viability [%]
1,O=C(O)CCCc1nc(-c2ccccc2)no1,96
2,COCCn1c(SCC(=O)Nc2cccc(OC)c2)nnc1-c1ccc(Cl)cc1,97
3,CCN1C(=O)Cc2cc(S(=O)(=O)N3CCOCC3)ccc21,96.1
4,O=C(Nc1cc(Cl)ccc1Cl)c1noc2c1CCCC2,63.5
5,CCCCn1c(SCC(=O)Nc2ccc(OC)cc2)nc2ccc(N3CCOCC3)cc2c1=O,72.4
6,Cc1ccc(C(=O)N2CCN(C(=O)c3ccc(C)c(C)c3)C(C)C2)cc1C (stereo not given),97.5
7,COc1ccc(C2CC(c3ccccc3)Nc3nc(NC(=O)c4cccs4)nn32)cc1 (stereo not given),83.3
8,CC1(CC(=O)O)C(=O)N=C2C=CC=CN21 (stereo not given),97.9
9,COC(=O)C(CCCCNC(=O)OCc1ccccc1)NC(=O)CN (stereo not given) (H-Gly-[ξK](Cbz)-OMe),96.6
10,Fc1ccc(C(c2nnnn2Cc2ccco2)N2CCN(C3CCCCC3)CC2)cc1 (stereo not given),92.5
11,COc1ccccc1-c1cn[nH]c(=S)n1,100
12,CCOC(=O)C1CCCN(C(=O)c2ccc(CS(=O)(=O)Cc3ccccc3C)o2)C1 (stereo not given),84.4
13,O=c1c2[nH]c3ccccc3c2ncn1CCCn1ccnc1,93.7
14,COc1ccc(S(=O)(=O)N2CCN(C3CCCCCCC3)CC2)cc1,106
15,O=C(CCn1c(=S)[nH]c2ccccc2c1=O)NCC1CCCO1 (stereo not given),111
16,CCC(=O)Nc1ccc(NC(=O)c2cccc(OC)c2)nc1,101
17,CN(Cc1ccccc1)C(=O)c1ccc2c(c1)OCO2,88.2
18,O=C(O)CC1SC(=Nc2cccc(C(F)(F)F)c2)NC1=O (stereo not given),104
19,CCOC(=O)C1=C(C)N=c2s/c(=C\c3cccn3C)c(=O)n2C1c1cccc(OC)c1OC (stereo not given),75.7
20,CC(=O)c1cccc(NC(=O)N2CCCc3ccccc32)c1,95
